Data set [1] can be described thus: In vivo inhibition of MGAT2 in olive oil-induced C57BL/6J mouse model of hypertriglyceridemia assessed as reduction in plasma chylomicron triglyceride level at 3 mg/kg, po preadministered with compound for 6 hrs followed by Pluronic F127 addition for 30 mins and further treated with olive oil for 4 hrs by automatic analyzer relative to control. It counts as functional. The note with it: time 10.5 hrs. The method in brief:
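Male C57BL/6J mice (20–25 g) fasted overnight and dosed orally at 0.3, 1 or 3 mg/kg. Olive oil (8 mL/kg po) or water given 6 h later, with Pluronic F127 500 mg/kg i.p. 30 min before oil. Tail-vein plasma taken at 0, 2 and 4 h and TG measured by automatic analyzer. CM/TG = oil-group TG minus water-group TG; AUC over 4 h; n = 5, mean ± SD; Williams' test vs vehicle.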

Data set [2] in a line: Oral bioavailability in mouse at 1 mg/kg administered as cassette dose by LC/MS/MS analysis. It is filed as ADME, organism-based. The note with it: in vivo. An outline of the steps: (§1)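 Non-fasted mice dosed by cassette, iv 0.1 mg/kg or po 1 mg/kg suspended in 0.5% methylcellulose aqueous solution; plasma obtained from blood by centrifugation, deproteinized with acetonitrile, and compound concentrations measured by LC/MS/MS.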

Data set [3] deals with CYP3A4 (Homo sapiens, UniProt P08684). In words: Reversible inhibition of CYP3A4 in human liver microsomes using midazolam as substrate at 10 uM incubated for 10 mins by LC/MS/MS analysis relative to control. It is filed as ADME, Microsome. The note with it: probe midazolam. The method in brief: (§2)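 Human liver microsomes at 0.1 mg/mL incubated 10 min at 37 °C with isoform-specific substrate and 10 µM test compound. Pairs: 1A2 tacrine/1-hydroxytacrine; 2C8 paclitaxel/6α-hydroxypaclitaxel; 2C9 tolbutamide/4-hydroxytolbutamide; 2D6 dextromethorphan/dextrorphan; 3A4 midazolam/1'-hydroxymidazolam. Stopped with acetonitrile/water; metabolite measured by LC/MS/MS.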

In data set [4] the target is T1, Sterol O-acyltransferase 1 (Homo sapiens, UniProt P35610).
T1 sequence (P35610 whole entry): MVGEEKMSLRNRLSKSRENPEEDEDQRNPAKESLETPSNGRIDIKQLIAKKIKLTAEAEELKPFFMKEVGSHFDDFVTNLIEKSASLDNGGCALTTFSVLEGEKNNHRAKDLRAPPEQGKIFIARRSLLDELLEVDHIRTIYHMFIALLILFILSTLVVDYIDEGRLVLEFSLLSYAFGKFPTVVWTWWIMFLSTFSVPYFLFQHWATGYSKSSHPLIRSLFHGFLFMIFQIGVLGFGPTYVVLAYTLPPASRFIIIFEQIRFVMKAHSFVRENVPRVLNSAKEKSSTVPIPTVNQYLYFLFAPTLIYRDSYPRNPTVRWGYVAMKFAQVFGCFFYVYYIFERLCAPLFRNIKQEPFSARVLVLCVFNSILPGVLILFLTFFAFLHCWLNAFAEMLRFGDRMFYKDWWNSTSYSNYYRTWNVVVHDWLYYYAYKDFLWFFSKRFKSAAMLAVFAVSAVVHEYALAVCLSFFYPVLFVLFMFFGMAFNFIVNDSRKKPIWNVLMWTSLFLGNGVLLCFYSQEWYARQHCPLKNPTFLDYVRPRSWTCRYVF
The data set is described as follows: Inhibition of N-terminal FLAG-tagged full-length human ACAT1 expressed in recombinant baculovirus infected Sf21 cells using [1-14C]-oleoyl-CoA and cholesterol as substrate incubated for 40 mins by TLC analysis. The method in brief:
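Sf-21 insect cell membranes from baculovirus infection, prepared in pH 7.4 phosphate/sucrose/KCl buffer. Enzyme at 30 µg/mL reacted with 5 µM [1-14C]-oleoyl-CoA and 100 µM cholesterol for 40 min at 32 °C. Lipids extracted by modified Bligh & Dyer, separated on silica TLC (hexane/ethyl ether/acetic acid), and radioactivity imaged.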

Data set [5] is described as follows: MRT in mouse at 1 mg/kg, po administered as cassette dose by LC/MS/MS analysis. It counts as ADME, organism-based. Conditions: in vivo. The method in brief:
as §1

Data set [6] has as its target CYP2D6 (Homo sapiens, UniProt P10635). The data set is described as follows: Reversible inhibition of CYP2D6 in human liver microsomes using dextromethorphan as substrate at 10 uM incubated for 10 mins by LC/MS/MS analysis relative to control. It counts as ADME, Microsome. Conditions: probe dextromethorphan. An outline of the steps: as §2
For orientation: Microsomes from liver hold many membrane-bound enzymes, among them those of drug oxidation.

A short description of data set [7]: Volume of distribution at steady state in mouse at 0.1 mg/kg, iv administered as cassette dose by LC/MS/MS analysis. It is filed as ADME, organism-based. Conditions: in vivo, read-out: Vdss. The method in brief:
as §1

Data set [8] concerns the target T2, CYP2C8 (Homo sapiens, UniProt P10632).
T2 sequence (P10632 whole entry): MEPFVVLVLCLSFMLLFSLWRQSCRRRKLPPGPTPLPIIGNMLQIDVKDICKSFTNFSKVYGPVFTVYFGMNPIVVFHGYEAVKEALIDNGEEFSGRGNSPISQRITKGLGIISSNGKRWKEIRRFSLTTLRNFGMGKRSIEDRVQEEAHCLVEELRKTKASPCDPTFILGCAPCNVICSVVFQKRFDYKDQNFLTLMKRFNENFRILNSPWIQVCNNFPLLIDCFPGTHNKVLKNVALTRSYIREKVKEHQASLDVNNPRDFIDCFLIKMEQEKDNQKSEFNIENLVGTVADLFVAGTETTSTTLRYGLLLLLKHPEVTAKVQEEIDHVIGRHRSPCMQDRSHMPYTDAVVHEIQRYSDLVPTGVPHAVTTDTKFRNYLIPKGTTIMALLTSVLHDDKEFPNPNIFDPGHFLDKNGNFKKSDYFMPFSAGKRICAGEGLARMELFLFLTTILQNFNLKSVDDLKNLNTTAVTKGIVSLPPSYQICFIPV
The data set is described as follows: Reversible inhibition of CYP2C8 in human liver microsomes using paclitaxel as substrate at 10 uM incubated for 10 mins by LC/MS/MS analysis relative to control. It counts as ADME, Microsome. Conditions: probe paclitaxel. The method in brief: as §2

SMILES strings stand for the structures. A value given as a limit tells only on which side of the number the result lay.

Sequence of CYP3A4 (P08684 whole entry, canonical isoform): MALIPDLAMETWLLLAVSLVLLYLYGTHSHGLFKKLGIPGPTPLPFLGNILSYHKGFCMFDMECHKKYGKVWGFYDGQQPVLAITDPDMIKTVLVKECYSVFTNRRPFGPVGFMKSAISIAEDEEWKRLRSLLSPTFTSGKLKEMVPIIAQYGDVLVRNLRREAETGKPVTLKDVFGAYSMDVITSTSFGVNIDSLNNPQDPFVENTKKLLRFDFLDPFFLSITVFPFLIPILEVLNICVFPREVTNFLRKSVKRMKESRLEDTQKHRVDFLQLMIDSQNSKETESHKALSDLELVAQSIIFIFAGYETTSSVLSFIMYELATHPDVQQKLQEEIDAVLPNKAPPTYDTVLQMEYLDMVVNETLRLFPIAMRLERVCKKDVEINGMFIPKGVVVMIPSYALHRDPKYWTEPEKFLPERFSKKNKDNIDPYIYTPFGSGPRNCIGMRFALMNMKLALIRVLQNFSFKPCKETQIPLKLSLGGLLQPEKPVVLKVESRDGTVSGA
Sequence of CYP2D6 (P10635 whole entry): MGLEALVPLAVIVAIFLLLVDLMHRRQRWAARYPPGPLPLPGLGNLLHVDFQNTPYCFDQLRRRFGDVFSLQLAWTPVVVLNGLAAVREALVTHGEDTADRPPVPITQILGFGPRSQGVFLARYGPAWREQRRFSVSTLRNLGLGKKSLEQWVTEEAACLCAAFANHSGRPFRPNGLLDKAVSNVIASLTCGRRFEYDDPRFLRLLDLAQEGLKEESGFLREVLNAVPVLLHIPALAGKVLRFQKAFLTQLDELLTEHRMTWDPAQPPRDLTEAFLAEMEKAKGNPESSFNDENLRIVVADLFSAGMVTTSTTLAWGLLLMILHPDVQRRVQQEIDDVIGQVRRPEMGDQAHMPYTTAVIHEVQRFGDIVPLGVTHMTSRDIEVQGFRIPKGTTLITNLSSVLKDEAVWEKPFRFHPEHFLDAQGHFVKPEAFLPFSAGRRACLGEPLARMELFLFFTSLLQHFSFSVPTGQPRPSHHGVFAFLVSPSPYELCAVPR

In the case of `Cn1nc(C(F)(F)F)cc1-c1cnc(N2CCc3cc(S(=O)(=O)Nc4c(F)cc(Cl)cc4F)cc(N4CCCC4=O)c32)nc1` [TP-020], the inhibition in vivo (usually the relative decrease from the control value, in per cent) at 3 mg/kg in data set [1] was 100%. In addition, the bioavailability (in general, the share of a dose that reaches the circulation, judged against a reference dose that is usually intravenous) in data set [2] amounted to 50%. Also, the inhibition (as a rule, the relative decrease from the control value, in per cent) at 10 min, 10 µM in data set [3] was less than 10%; in data set [6] it was less than 10%; in data set [8], 32%. For the same compound, the IC50 (usually the concentration that inhibits the measured activity by half) in data set [4] is more than 10 µM. Moreover, in data set [5], the MRT (commonly a mean duration of stay, worked out from the concentration-time curve) worked out at 3.3 h. For the same compound, the Vd in data set [7] was 0.539 L/kg.

These data come from ChEMBL document CHEMBL5678813, “Optimization of a novel series of N-phenylindoline-5-sulfonamide-based acyl CoA:monoacylglycerol acyltransferase-2 inhibitors: Mitigation of CYP3A4 time-dependent inhibition and phototoxic liabilities” (Bioorg Med Chem, 2015).
